Results from ChEMBL document CHEMBL1140647, “Synthesis and evaluation of potent and selective beta3 adrenergic receptor agonists containing heterobiaryl carboxylic acids” (Bioorg Med Chem Lett, 2007).

Legend:
[1] = species on record: Homo sapiens; assay: Selectivity ratio of pEC50 for human beta3 adrenergic receptor over beta-2 adrenergic receptor
Method in brief: (§1)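 Ratio of […]. pEC50 values come from cAMP accumulation in CHO cells expressing cloned human β1, β2 or β3 receptors.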

[2] = Half life in dog at 0.2 mg/kg, iv; format: ADME, organism-based, Canis lupus familiaris; design: dose 0.2 mg/kg, route intravenous; settings: in vivo
Method in brief: (§2)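 Single intravenous dose of 0.2 mg/kg. Plasma drug levels measured by LC–MS/MS, and clearance and half-life derived from them.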

[3] = target: T1, Beta-3 adrenergic receptor (Homo sapiens, UniProt P13945); assay: Agonist activity at human beta-3 adrenergic receptor expressed in CHO cells assessed as cAMP accumulation; format: functional, cell-based
Method in brief: (§3)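 cAMP accumulation measured in CHO cells expressing the cloned human receptor subtype. Potency given as pEC50; Emax is the fitted maximal response of the concentration-response, expressed as percent of the maximal response to R-(−)-isoproterenol. Values are from n ≥ 3 experiments unless noted (some n = 2), with standard deviation within 10%.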
Target sequence in this assay (P13945 whole entry): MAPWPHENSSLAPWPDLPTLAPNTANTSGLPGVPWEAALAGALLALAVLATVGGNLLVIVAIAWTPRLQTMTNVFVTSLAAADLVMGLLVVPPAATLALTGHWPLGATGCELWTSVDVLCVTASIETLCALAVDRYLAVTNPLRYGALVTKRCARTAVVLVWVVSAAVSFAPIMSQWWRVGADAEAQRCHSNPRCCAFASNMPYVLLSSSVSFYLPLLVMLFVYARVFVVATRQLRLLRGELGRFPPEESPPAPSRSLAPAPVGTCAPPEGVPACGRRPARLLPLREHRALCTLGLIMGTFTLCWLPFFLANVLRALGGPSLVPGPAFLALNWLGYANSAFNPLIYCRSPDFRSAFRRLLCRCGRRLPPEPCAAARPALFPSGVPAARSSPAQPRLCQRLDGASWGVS

[4] = target: T2, Beta-2 adrenergic receptor (Homo sapiens, UniProt P07550); assay: Agonist activity at human beta-2 adrenergic receptor expressed in CHO cells assessed as cAMP accumulation; format: functional, cell-based; method in brief: as §3
Target sequence in this assay (P07550 whole entry): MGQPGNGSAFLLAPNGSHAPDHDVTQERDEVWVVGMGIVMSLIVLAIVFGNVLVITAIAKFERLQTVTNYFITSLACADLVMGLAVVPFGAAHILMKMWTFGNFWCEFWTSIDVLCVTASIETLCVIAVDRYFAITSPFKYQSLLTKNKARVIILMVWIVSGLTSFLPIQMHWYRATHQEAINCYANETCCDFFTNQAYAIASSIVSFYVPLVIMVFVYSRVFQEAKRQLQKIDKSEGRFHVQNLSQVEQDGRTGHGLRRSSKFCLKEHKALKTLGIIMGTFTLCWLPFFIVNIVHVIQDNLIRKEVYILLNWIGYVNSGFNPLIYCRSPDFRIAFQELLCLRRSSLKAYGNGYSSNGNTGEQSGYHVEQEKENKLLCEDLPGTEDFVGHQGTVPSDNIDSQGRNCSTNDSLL

[5] = species on record: Homo sapiens; assay: Selectivity ratio of pEC50 for human beta-3 adrenergic receptor over beta-1 adrenergic receptor; method in brief: as §1
[6] = target: T3, Beta-1 adrenergic receptor (Homo sapiens, UniProt P08588); assay: Agonist activity at human beta-1 adrenergic receptor expressed in CHO cells assessed as cAMP accumulation; format: functional, cell-based; method in brief: as §3
Target sequence in this assay (P08588 whole entry): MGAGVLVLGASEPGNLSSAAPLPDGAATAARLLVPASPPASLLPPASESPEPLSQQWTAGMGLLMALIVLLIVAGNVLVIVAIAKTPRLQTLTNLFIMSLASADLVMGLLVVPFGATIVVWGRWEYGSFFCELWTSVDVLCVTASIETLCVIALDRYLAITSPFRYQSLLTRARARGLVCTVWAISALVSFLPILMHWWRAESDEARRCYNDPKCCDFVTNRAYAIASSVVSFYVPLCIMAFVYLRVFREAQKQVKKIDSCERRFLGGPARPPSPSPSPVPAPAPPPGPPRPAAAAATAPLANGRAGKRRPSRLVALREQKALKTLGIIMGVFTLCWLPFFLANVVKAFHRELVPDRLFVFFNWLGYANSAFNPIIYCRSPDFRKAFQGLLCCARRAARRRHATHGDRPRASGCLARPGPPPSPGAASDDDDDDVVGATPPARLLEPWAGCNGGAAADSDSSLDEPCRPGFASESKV

[7] = target: T3, Beta-1 adrenergic receptor; assay: Agonist activity at human beta-1 adrenergic receptor expressed in CHO cells assessed as cAMP accumulation relative to R-(-)-isoproterenol; format: functional, cell-based; method in brief: as §3
Target sequence in this assay (P08588 whole entry, looked up): as the sequence (P08588 whole entry) above

[8] = Plasma clearance in dog at 0.2 mg/kg, iv; format: ADME, organism-based, Canis lupus familiaris; design: dose 0.2 mg/kg, route intravenous; method in brief: as §2
[9] = target: T1, Beta-3 adrenergic receptor; assay: Agonist activity at human beta-3 adrenergic receptor expressed in CHO cells assessed as cAMP accumulation relative to R-(-)-isoproterenol; format: functional, cell-based; method in brief: as §3
Target sequence in this assay (P13945 whole entry, looked up): as the sequence (P13945 whole entry) above

[10] = target: T2, Beta-2 adrenergic receptor; assay: Agonist activity at human beta-2 adrenergic receptor expressed in CHO cells assessed as cAMP accumulation relative to R-(-)-isoproterenol; format: functional, cell-based; method in brief: as §3
Target sequence in this assay (P07550 whole entry, looked up): as the sequence (P07550 whole entry) above

[11] = system: Mus musculus; assay: Reduction of glucose level in db/db mouse serum at 0.3 mg/kg, po bid for 14 days; format: functional
Method in brief: (§4)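 Male db/db mice, 60 days old at the start of dosing, 10 per group. Dosed by oral gavage twice daily for 14 days in 0.025 M methanesulfonic acid vehicle, with dosing solutions prepared fresh daily. Day 0 baseline taken from 10 exsanguinated mice. Mice were sacrificed on days 7 and 14, and serum glucose was measured on an automated chemistry analyzer against vehicle-treated mice.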

[12] = system: Mus musculus; assay: Reduction of glucose level in db/db mouse serum at 0.03 mg/kg, po bid for 14 days; format: functional; method in brief: as §4
[13] = system: Mus musculus; assay: Reduction of glucose level in db/db mouse serum at 1 mg/kg, po bid for 14 days; format: functional; method in brief: as §4
[14] = system: Mus musculus; assay: Reduction of glucose level in db/db mouse serum at 0.1 mg/kg, po bid for 14 days; format: functional; method in brief: as §4

Selectivity ratio [1] | half-life [2] | EC50 [3] | EC50 [4] | Selectivity ratio [5] | EC50 [6] | Emax [7] | clearance [8] | Emax [9] | Emax [10] | SMILES | Activity [11] | Activity [12] | Activity [13] | Activity [14]
200 | ≤ 1 h | 0.794 nM | 158 nM | 100 | 79.4 nM | 21% | 5.3 mL/min/kg | 97% | 48% | C[C@H](CNc1cccc(-c2nc(C(=O)O)cs2)c1)NC[C@H](O)c1cccc(Cl)c1 |  |  |  | 
8 |  | 6.31 nM | 50.1 nM | 3 | 20 nM | 21% |  | 100% | 41% | C[C@H](CNc1ccc(-c2nc(C(=O)O)cs2)cc1)NC[C@H](O)c1cccc(Cl)c1 |  |  |  | 
500 | ≤ 1 h | 0.251 nM | 126 nM | 400 | 100 nM | 14% | 5.3 mL/min/kg | 87% | 38% | C[C@H](CNc1cccc(-c2occc2C(=O)O)c1)NC[C@H](O)c1cccc(Cl)c1 |  |  |  | 
50 |  | 2 nM | 100 nM | 50 | 100 nM | 20% |  | 97% | 76% | C[C@H](CNc1cccc(-c2csc(C(=O)O)n2)c1)NC[C@H](O)c1cccc(Cl)c1 |  |  |  | 
8 |  | 15.8 nM | 126 nM | 10 | 158 nM | 30% |  | 115% | 39% | C[C@H](CNc1cccc(-c2nc(C(=O)O)co2)c1)NC[C@H](O)c1cccc(Cl)c1 |  |  |  | 
3 |  |  |  | 5 |  |  |  |  |  | C[C@H](CNc1ccc(CC(=O)O)cc1)NC[C@H](O)c1cccc(Cl)c1 |  |  |  | 
320 | ≤ 1 h | 1.26 nM | 398 nM | 20 | 25.1 nM | 24% | 5.3 mL/min/kg | 90% | 55% | C[C@H](CNc1ccc(-c2ocnc2C(=O)O)cc1)NC[C@H](O)c1cccc(Cl)c1 |  |  |  | 
6 |  | 15.8 nM | 100 nM | 0.8 | 12.6 nM | 23% |  | 92% | 53% | C[C@H](CNc1ccc(-c2nc(C(=O)O)co2)cc1)NC[C@H](O)c1cccc(Cl)c1 |  |  |  | 
4000 | 1.6 h | 1.26 nM | 5010 nM | 3200 | 3980 nM | < 2% | 1.5 mL/min/kg | 103% | < 5% | O=C(O)c1ccsc1-c1cccc(NCCNC[C@H](O)c2cccc(Cl)c2)c1 |  |  |  | 
250 | ≤ 1 h | 0.316 nM | 79.4 nM | 63 | 20 nM | 18% | 5.3 mL/min/kg | 85% | 36% | C[C@H](CNc1ccc(-c2occc2C(=O)O)cc1)NC[C@H](O)c1cccc(Cl)c1 |  |  |  | 
79 | ≤ 1 h | 3.98 nM | 316 nM | 100 | 398 nM | 14% | 5.3 mL/min/kg | 102% | 49% | C[C@H](CNc1cccc(-c2ocnc2C(=O)O)c1)NC[C@H](O)c1cccc(Cl)c1 |  |  |  | 
13000 | ≤ 1 h | 0.0631 nM | 794 nM | 20000 | 1260 nM | < 7% | 5.3 mL/min/kg | 85% | 9% | C[C@H](CNc1cccc(-c2sccc2C(=O)O)c1)NC[C@H](O)c1cccc(Cl)c1 |  |  |  | 
16 |  |  |  | 10 |  |  |  |  |  | C[C@H](CNc1ccc(CCC(=O)O)cc1)NC[C@H](O)c1cccc(Cl)c1 |  |  |  | 
32 |  | 1.58 nM | 50.1 nM | 8 | 12 nM | 19% |  | 100% | 63% | C[C@H](CNc1ccc(-c2csc(C(=O)O)n2)cc1)NC[C@H](O)c1cccc(Cl)c1 |  |  |  | 
1600 |  | 0.398 nM | 631 nM | 250 | 100 nM | 14% |  | 96% | 19% | C[C@H](CNc1ccc(-c2sccc2C(=O)O)cc1)NC[C@H](O)c1cccc(Cl)c1 |  |  |  | 
320 | 6.1 h | 7.94 nM | 2510 nM | 630 | 5010 nM | < 5% | 0.65 mL/min/kg | 91% | < 5% | O=C(O)c1ccoc1-c1cccc(NCCNC[C@H](O)c2cccc(Cl)c2)c1 | 191 mg/dL | 376 mg/dL | 183 mg/dL | 255 mg/dL
